Screens from PubChem BioAssay.
Only some compounds are listed: those with a hit (about 4.4% of all), similar ones and a draw of the others.
NR3A LBD binder: NR3A (human) ligand-binding domain modulation; hit rate 2.5% among 340,000; Tm shift relative to glycine control, % at 25 µM; AID 1259313; NR3A LBD differential scanning fluorimetry, Tm shift; 0% = protein alone, 100% = glycine-bound protein;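 active = melting temperature shift of at least 10% of the positive control shift, at one fixed dose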
MPTP block: inhibitors of mitochondrial permeability transition pore. inhibition, % at 10 µM. isolated mouse mitochondria, Ca2+ swelling absorbance, 30 min. hit rate 1.4% among 360,000;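 active = inhibition of 50% or more, scaled per plate between neutral and stimulator controls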;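 note: 0% = DMSO wells given calcium and 100% = 1 mM EGTA wells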
EBI2 block: blocks human EBI2 receptor beta-arrestin signaling; AID 651636; hit rate 0.81% among 360,000; P32249; inhibition, % at 5 µM; EBI2 beta-arrestin recruitment, luminescence, 7a,25-OHC stimulated; in the data active = inhibition above about 38%;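 note: enzyme fragment complementation signal reports receptor beta-arrestin coupling in cells; 0% = agonist plus DMSO wells and 100% = wells without agonist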
Target sequence (P32249 whole entry, looked up, the tested form may be a part): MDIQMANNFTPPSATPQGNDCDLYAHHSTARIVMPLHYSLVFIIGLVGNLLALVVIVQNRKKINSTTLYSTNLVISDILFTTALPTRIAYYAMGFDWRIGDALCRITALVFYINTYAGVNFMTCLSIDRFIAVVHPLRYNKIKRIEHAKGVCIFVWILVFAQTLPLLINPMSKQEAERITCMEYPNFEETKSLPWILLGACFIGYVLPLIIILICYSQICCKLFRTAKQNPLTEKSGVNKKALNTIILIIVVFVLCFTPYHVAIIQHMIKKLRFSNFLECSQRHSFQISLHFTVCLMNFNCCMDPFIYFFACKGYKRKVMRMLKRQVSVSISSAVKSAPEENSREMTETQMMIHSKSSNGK
SENP1 inh: inhibitors of human SENP1 SUMO protease catalytic domain. inhibition, % at 10 µM. recombinant SENP1 catalytic domain, CyPet-SUMO1-YPet FRET cleavage. Q9P0U3. hit rate 0.21% among 360,000;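 active = inhibition at least 30% at 10 µM, raw YFP signal under a set limit, fluorescence ratio 0.5 to 1.5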;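 note: 0% = enzyme with DMSO and 100% = no enzyme wells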
Target sequence (Q9P0U3 419-644 limits assumed): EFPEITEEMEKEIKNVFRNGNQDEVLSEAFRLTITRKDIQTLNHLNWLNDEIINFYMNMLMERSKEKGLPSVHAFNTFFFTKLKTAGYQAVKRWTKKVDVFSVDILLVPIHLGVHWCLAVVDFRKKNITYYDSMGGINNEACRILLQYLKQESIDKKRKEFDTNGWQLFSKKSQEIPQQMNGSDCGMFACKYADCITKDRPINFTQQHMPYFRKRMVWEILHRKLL
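Assay system: hSENP1 catalytic domain, recombinant. Amount: SENP1 enzyme, 20 pM final. Schedule: 50 min reaction, RT, dark. Technique: FRET, CFP and YFP emission. Control set: no-enzyme wells low, DMSO-plus-enzyme wells high control.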
EBI2 conf: confirmation of human EBI2 receptor antagonists | shares compounds with EBI2 block | EBI2 beta-arrestin luminescence, 7a,25-OHC antagonism | inhibition, % at 5 µM | hit rate 29% among 2,400;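 active = inhibition of at least 50%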
EBI2 ag: EBI2 agonism counter-screen | shares compounds with EBI2 block | EBI2-expressing cells, agonist mode, luminescence, 60 min; 0% vehicle, 100% 7α,25-dihydroxycholesterol control | activation, % at 5 µM | 2,400 tested, under 10 active;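 active = activation of at least 50%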
bGal cs: inhibits E. coli beta-galactosidase, counter-screen for EBI2 antagonists | shares compounds with EBI2 block | purified beta-galactosidase, luminescent Galacton Star, 15 min | inhibition, % at 5 µM | hit rate 1% among 2,400 | AID 652176;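 active = replicate-average signal at least 3 plate SD below neutral wells, shown as high inhibition, flagging enzyme-inhibiting false positives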;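 note: 0% = DMSO wells with enzyme and 100% = wells lacking enzyme; higher means stronger loss of beta-gal luminescence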
* hit, by the source's call.

What do the screens show for `CCCCC(=O)NC(c1cccc([N+](=O)[O-])c1)c1c(OC(C)=O)ccc2ccccc12` (centres undefined)?
NR3A LBD binder: 1.0; MPTP block: 0.1; EBI2 block: 39.0*; SENP1 inh: -0.1; EBI2 conf: 10.1; EBI2 ag: 0.0; bGal cs: 12.4

Results for C[C@H]1CN(S(=O)C(C)(C)C)[C@@H](CCO)/C1=C\c1ccccc1 (some centres undefined) ?
NR3A LBD binder: -0.3; MPTP block: -0.1; EBI2 block: -6.8; SENP1 inh: -0.9

Results for COc1ccc(/C=C/C(=O)N2CCN(S(=O)(=O)c3ccccc3Br)CC2)cc1OC ?
NR3A LBD binder: 0.3; MPTP block: -0.8; EBI2 block: 73.8*; SENP1 inh: -2.3; EBI2 conf: 49.4; EBI2 ag: -1.6; bGal cs: -12.5

Results for CC(=O)Nc1ccc(NC(=O)C(C)OC(=O)CCN=C2NS(=O)(=O)c3ccccc32)cc1 (centres undefined) ?
NR3A LBD binder: 0.2; MPTP block: -0.1; EBI2 block: -2.6; SENP1 inh: 0.9

How did CC1(C)CC(=O)C(C=Nc2ccc(Cl)cn2)=C(O)C1 do in these assays?
NR3A LBD binder: 1.7; MPTP block: -1.4; EBI2 block: -24.6; SENP1 inh: -1.8

How did Cc1ccc(S(=O)(=O)N2CCN(C(=O)CCc3c[nH]c4ccccc34)CC2)c(C)c1 do in these assays?
NR3A LBD binder: 2.5; MPTP block: -3.7; EBI2 block: 47.0*; SENP1 inh: -0.6; EBI2 conf: 29.0; EBI2 ag: -1.0; bGal cs: -2.8

How did CC1CC(C)CN(S(=O)(=O)c2ccc(NC(=S)NC(=O)c3ccccc3)cc2)C1 (centres undefined) do in these assays?
NR3A LBD binder: 2.7; MPTP block: 6.4; EBI2 block: 46.8*; SENP1 inh: 1.0; EBI2 conf: 21.0; EBI2 ag: 1.2; bGal cs: 4.6

How did COc1cc(OC)cc(C(=O)N2CCN(C(=O)COc3ccc4ccccc4c3)CC2)c1 do in these assays?
NR3A LBD binder: -1.0; MPTP block: 0.0; EBI2 block: 84.7*; SENP1 inh: 2.0; EBI2 conf: 67.6*; EBI2 ag: -0.4; bGal cs: -6.1

How did COC(=O)[C@@]12C[C@@H](CC(=O)NCc3ccc(OC)c(OC)c3)C(=O)N(Cc3ccccc3)C1=CCC(C)(C)C2 do in these assays?
MPTP block: -0.9; EBI2 block: -3.3; SENP1 inh: 1.2

What do the screens show for `CCCCn1c2ccccc2c2nnc(SCCN3CCCCC3)nc21`?
NR3A LBD binder: -0.1; MPTP block: -0.6; EBI2 block: 49.0*; SENP1 inh: 0.9; EBI2 conf: 13.1; EBI2 ag: -2.2; bGal cs: -10.9

How did COc1ccccc1N1CCN(C(=O)/C=C/c2ccccc2)CC1 do in these assays?
NR3A LBD binder: 2.9; MPTP block: -2.0; EBI2 block: 84.0*; SENP1 inh: 0.5; EBI2 conf: 59.2*; EBI2 ag: -0.9; bGal cs: -12.1

Results for O=C(c1ccco1)N1CCN(Cc2nnc(-c3cccc(Br)c3)o2)CC1 ?
NR3A LBD binder: -0.3; MPTP block: 0.8; EBI2 block: -1.8; SENP1 inh: 0.5

How did COc1cccc(NC(=O)Cn2c3ccccc3c3nc4n(c(=O)c32)CCCS4)c1 do in these assays?
NR3A LBD binder: 3.7; MPTP block: 0.0; EBI2 block: 82.6*; SENP1 inh: 0.2; EBI2 conf: 49.9; EBI2 ag: 1.0; bGal cs: 3.6

What do the screens show for `COc1ccc(-c2cc3nc(C)c(CCC(=O)NCc4ccc(F)cc4)c(C)n3n2)c(OC)c1`?
NR3A LBD binder: -3.8; MPTP block: 1.7; EBI2 block: 52.7*; SENP1 inh: 0.6; EBI2 conf: 40.5; EBI2 ag: 2.3; bGal cs: -7.3

Results for CN1CCN(c2ccccc2NC(=O)c2cccc(OCc3ccccc3)c2)CC1 ?
NR3A LBD binder: 0.5; MPTP block: 0.8; EBI2 block: 7.6; SENP1 inh: 1.5

How did CCOC(=O)c1c(C)n(C)c2ccc(O)c(CN3CCN(C)CC3)c12 do in these assays?
NR3A LBD binder: -3.3; MPTP block: 0.1; EBI2 block: 10.3; SENP1 inh: 2.1

Results for O=C(COc1ccc(Cl)cc1)N1CCN(c2ncccn2)CC1 ?
NR3A LBD binder: -0.2; MPTP block: 0.2; EBI2 block: 72.6*; SENP1 inh: 2.5; EBI2 conf: 58.1*; EBI2 ag: 2.0; bGal cs: -1.8

How did C(=C\c1ccccc1)/CN1CCN(C(c2ccccc2)c2nnnn2-c2ccc3c(c2)OCCO3)CC1 (centres undefined) do in these assays?
MPTP block: 1.8; EBI2 block: 51.1*; SENP1 inh: 0.6; EBI2 conf: 37.5; EBI2 ag: 0.3; bGal cs: 6.7

What do the screens show for `Cc1ccccc1Nc1nc(N)c2ccccc2n1`?
NR3A LBD binder: 6.1; MPTP block: 2.4; EBI2 block: -5.7; SENP1 inh: 0.6

Results for Cc1cc(C)c(S(=O)(=O)N2CCN(C(=O)c3ccc(-n4cncn4)c([N+](=O)[O-])c3)CC2)c(C)c1 ?
NR3A LBD binder: -0.3; MPTP block: -0.3; EBI2 block: 72.3*; SENP1 inh: 0.6; EBI2 conf: 34.6; EBI2 ag: -0.9; bGal cs: -7.5

What do the screens show for `CCN(CC(=O)Nc1ccccc1OC)C(=O)CN1C(=O)NC(C)(c2ccccc2)C1=O` (centres undefined)?
NR3A LBD binder: 0.5; MPTP block: -0.1; EBI2 block: -9.4; SENP1 inh: -0.4

Results for Cc1cccc(Nc2nc(N3CCCC3)nc(N3CCCC3)n2)c1 ?
NR3A LBD binder: 3.2; MPTP block: 2.7; EBI2 block: 41.5*; SENP1 inh: -0.6; EBI2 conf: 7.0; EBI2 ag: -1.4; bGal cs: -8.9

What do the screens show for `CC(=O)CS(=O)(=O)c1ccc(Oc2ccc(S(=O)(=O)CC(C)=O)cc2)cc1`?
NR3A LBD binder: 0.0; MPTP block: 0.5; EBI2 block: -3.0; SENP1 inh: 3.3

What do the screens show for `N#Cc1c(-c2ccccc2)c(-c2ccccc2)nn(CC(=O)NNC(=O)Nc2ccc(Cl)c(Cl)c2)c1=O`?
NR3A LBD binder: 9.9; MPTP block: 4.6; EBI2 block: 79.3*; SENP1 inh: -2.5; EBI2 conf: 22.2; EBI2 ag: 0.9; bGal cs: 6.6

What do the screens show for `O=C(c1ccco1)N1CCN(C(=O)c2cc3c(=O)oc4ccccc4c3s2)CC1`?
NR3A LBD binder: -0.9; MPTP block: -0.3; EBI2 block: 80.5*; SENP1 inh: 3.5; EBI2 conf: 60.9*; EBI2 ag: 0.9; bGal cs: -4.1
